# Reference: ChEMBL document CHEMBL1129439, “Synthesis and in vitro characterization of N-[5-(4,5-dihydro-1H-imidazol-2-yl)-2-hydroxy-5,6,7,8- tetrahydronaphthalen-1-yl]methanesulfonamide and its enantiomers: a novel selective alpha 1A receptor agonist” (J Med Chem, 1996)
# Assays:
# [1] = biological target: T1, Alpha-1A adrenergic receptor (Bos taurus, UniProt P18130); assay: Binding affinity towards bovine clonal Alpha-1A adrenergic receptor
# T1 sequence (P18130 whole entry): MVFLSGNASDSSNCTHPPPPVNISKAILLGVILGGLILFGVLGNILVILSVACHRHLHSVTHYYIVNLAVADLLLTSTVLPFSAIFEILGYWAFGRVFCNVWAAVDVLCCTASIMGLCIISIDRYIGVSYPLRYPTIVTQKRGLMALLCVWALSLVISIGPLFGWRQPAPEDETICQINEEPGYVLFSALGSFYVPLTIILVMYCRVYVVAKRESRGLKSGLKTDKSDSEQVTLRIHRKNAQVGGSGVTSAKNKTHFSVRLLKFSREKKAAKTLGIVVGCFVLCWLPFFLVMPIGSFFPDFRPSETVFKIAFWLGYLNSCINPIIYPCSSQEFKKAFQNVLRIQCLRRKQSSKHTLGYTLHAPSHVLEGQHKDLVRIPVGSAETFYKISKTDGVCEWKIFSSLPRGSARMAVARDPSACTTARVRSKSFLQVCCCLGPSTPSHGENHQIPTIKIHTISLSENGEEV
# How it was run: (§1)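 Radioligand binding to cloned receptors: bovine α1a for line 1 and rat α1d for line 2.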
# [2] = biological target: T2, Alpha-1A adrenergic receptor (Homo sapiens) (UniProt P35348); assay: Percent response towards alpha 1A adrenergic receptor in canine prostate using phenylephrine as control agonist; assay type: functional, tissue-based; settings: Canis lupus familiaris; Prostate gland; target entry is the homologue from another species
# T2 sequence (whole entry): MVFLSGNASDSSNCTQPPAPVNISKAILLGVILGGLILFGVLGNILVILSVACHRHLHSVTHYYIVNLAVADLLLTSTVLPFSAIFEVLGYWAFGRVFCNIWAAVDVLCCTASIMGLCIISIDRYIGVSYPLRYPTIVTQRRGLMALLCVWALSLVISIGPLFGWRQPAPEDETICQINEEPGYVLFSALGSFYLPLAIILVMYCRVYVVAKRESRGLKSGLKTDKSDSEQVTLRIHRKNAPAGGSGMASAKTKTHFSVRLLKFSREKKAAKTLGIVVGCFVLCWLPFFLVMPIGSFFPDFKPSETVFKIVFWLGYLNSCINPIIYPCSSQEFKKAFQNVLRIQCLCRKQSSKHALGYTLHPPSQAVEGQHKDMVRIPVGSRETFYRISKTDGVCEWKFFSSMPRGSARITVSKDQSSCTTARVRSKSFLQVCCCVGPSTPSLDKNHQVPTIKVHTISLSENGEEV
# [3] = biological target: T3, Alpha-1A adrenergic receptor (Rattus norvegicus) (UniProt P43140); assay: Percent response towards alpha 1A adrenergic receptor in rat vas deferens using phenylephrine as control agonist; assay type: functional, tissue-based
# T3 sequence (whole entry): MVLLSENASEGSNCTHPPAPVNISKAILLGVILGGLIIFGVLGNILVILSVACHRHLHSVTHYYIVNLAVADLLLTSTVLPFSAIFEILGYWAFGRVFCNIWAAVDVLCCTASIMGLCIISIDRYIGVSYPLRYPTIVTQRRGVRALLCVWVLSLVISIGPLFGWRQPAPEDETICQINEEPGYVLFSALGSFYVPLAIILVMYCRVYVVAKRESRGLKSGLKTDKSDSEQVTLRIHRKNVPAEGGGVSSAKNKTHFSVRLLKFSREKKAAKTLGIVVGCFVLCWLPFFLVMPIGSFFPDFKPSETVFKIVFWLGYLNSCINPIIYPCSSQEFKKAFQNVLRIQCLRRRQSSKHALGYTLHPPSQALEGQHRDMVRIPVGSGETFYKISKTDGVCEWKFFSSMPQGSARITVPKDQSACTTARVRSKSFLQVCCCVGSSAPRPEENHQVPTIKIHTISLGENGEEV
# [4] = biological target: T4, Alpha-1D adrenergic receptor (Rattus norvegicus) (UniProt P23944); assay: Percent response towards alpha 1D adrenergic receptor in rat aorta using phenylephrine as control agonist; assay type: functional, tissue-based
# T4 sequence (whole entry): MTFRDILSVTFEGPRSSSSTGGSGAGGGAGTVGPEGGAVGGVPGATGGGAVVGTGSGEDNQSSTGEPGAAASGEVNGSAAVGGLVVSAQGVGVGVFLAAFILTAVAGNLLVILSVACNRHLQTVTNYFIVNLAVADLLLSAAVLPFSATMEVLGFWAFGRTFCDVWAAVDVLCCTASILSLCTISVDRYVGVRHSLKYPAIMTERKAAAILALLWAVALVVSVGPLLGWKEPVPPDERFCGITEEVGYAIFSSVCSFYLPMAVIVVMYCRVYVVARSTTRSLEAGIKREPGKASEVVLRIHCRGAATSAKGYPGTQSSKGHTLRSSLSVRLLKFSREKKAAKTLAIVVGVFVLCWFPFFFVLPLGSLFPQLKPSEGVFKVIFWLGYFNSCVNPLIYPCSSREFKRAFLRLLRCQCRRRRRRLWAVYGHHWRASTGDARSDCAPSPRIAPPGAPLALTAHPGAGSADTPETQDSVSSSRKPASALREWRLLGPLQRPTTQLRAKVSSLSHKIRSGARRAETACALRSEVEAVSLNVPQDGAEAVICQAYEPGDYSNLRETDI
# [5] = biological target: T5, Alpha-1B adrenergic receptor (Rattus norvegicus, UniProt P15823); assay: In vitro agonist potency towards Alpha-1B adrenergic receptor in rat spleen; assay type: functional, tissue-based
# T5 sequence (P15823 whole entry): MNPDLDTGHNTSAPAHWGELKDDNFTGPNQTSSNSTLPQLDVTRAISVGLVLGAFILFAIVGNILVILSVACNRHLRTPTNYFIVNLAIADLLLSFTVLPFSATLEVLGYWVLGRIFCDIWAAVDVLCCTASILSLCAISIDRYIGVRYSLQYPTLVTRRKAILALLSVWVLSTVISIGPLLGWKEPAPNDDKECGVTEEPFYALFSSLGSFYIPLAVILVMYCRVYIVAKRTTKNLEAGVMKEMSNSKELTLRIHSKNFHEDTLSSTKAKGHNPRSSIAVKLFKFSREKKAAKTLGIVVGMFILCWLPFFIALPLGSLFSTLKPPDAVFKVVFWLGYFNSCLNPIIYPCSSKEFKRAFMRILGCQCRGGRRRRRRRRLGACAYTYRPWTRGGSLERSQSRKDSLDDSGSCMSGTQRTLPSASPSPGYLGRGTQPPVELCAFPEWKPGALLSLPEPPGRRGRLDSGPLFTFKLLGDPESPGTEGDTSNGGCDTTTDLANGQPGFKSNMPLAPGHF
# [6] = biological target: T6, Alpha-1D adrenergic receptor (Rattus norvegicus, UniProt P23944); assay: In vitro agonist potency towards Alpha-1D adrenergic receptor in rat aorta; assay type: functional, tissue-based
# T6 sequence (P23944 whole entry): T4 sequence (whole entry)
# [7] = biological target: T6, Alpha-1D adrenergic receptor; assay: Binding affinity towards rat clonal Alpha-1D adrenergic receptor; how it was run: as §1
# [8] = biological target: T7, Alpha-1B adrenergic receptor (Mesocricetus auratus, UniProt P18841); assay: Binding affinity towards hamster clonal Alpha-1B adrenergic receptor; assay type: single protein
# T7 sequence (P18841 whole entry): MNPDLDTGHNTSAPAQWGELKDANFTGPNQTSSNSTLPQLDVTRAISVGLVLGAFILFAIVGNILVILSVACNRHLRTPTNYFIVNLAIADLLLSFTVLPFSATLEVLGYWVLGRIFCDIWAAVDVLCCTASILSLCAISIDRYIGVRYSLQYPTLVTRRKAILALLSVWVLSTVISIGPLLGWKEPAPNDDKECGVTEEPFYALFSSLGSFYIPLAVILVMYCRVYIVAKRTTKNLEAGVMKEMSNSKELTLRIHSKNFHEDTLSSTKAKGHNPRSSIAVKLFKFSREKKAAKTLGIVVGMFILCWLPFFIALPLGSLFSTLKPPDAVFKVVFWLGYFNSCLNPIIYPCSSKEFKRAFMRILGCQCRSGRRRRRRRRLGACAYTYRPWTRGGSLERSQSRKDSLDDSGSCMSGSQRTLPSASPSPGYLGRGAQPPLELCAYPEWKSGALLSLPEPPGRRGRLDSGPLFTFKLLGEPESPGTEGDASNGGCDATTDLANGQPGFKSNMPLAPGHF
smiles,measurement,setting,value
Cc1cc(C(C)(C)C)c(O)c(C)c1CC1=NCCN1 [OXYMETAZOLINE],Ki,[1],13.2 nM
same,Emax,[2],71%
same,Emax,[3],80%
same,Emax,[4],83%
CS(=O)(=O)Nc1c(O)ccc2c1CCC[C@H]2C1=NCCN1,EC50,[5],186 nM
same,Ki,[1],17.4 nM
same,Emax,[2],63%
same,Emax,[3],78%
same,Emax,[4],103%
same,EC50,[6],1020 nM
same,Ki,[7],1020 nM
same,Ki,[8],2820 nM
CNC[C@H](O)c1cccc(O)c1 [PHENYLEPHRINE],Ki,[1],933 nM
same,Emax,[2],100%
same,Emax,[3],100%
same,Emax,[4],100%
CS(=O)(=O)Nc1c(O)ccc2c1CCC[C@@H]2C1=NCCN1,EC50,[5],> 100000 nM
same,Ki,[1],1450 nM
same,Emax,[2],24%
same,Emax,[3],45%
same,EC50,[6],> 100000 nM
same,Ki,[7],2950 nM
same,Ki,[8],17400 nM
CS(=O)(=O)Nc1c(O)ccc2c1CCCC2C1=NCCN1 (stereo not given),Ki,[1],30.2 nM
same,Emax,[2],91%
same,Emax,[3],108%
same,Emax,[4],100%
same,EC50,[6],2570 nM
same,Ki,[7],1350 nM
same,Ki,[8],2090 nM
"NCC(O)c1ccc(O)c(O)c1 (single isomer, unassigned) [NOREPINEPHRINE]",Ki,[1],447 nM
same,Emax,[2],117%
same,Emax,[3],105%
same,Emax,[4],113%
same,Ki,[8],263 nM
